This is an account of results in ChEMBL document CHEMBL5252608, “Eremoxylarins D-J, Antibacterial Eremophilane Sesquiterpenes Discovered from an Endolichenic Strain of Xylaria hypoxylon” (J Nat Prod, 2023).

Common to all, as to type: functional
Assay [1] has as its system Staphylococcus aureus. Briefly: Antibacterial activity against Staphylococcus aureus CIP 53.156 assessed as bacterial growth inhibition incubated for 24 hrs by optical density based microplate reader analysis. Put shortly:
(§1)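 Broth microdilution in LB per CLSI, in triplicate; compounds dissolved in DMSO (stock 5 mg/mL; gentamicin stock 10 mg/mL as positive control), serially diluted 1:2. Wells inoculated with 10⁶ CFU/mL, incubated 24 h at 37 °C, with solvent as negative control. OD 630 nm read before and after incubation; MIC taken as the lowest-concentration clear well. Wells also plated on LB agar for 24 h at 37 °C.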

Assay [2] deals with Staphylococcus epidermidis. Briefly: Antibacterial activity against Staphylococcus epidermidis CIP 53.124 assessed as bacterial growth inhibition incubated for 24 hrs by optical density based microplate reader analysis. An outline of the steps:
as §1

The subject of assay [3] is Staphylococcus aureus. Briefly: Antibacterial activity against methicillin resistant Staphylococcus aureus DSM 13661 assessed as bacterial growth inhibition incubated for 24 hrs by optical density based microplate reader analysis. Put shortly: (§2)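 Broth microdilution per CLSI, in triplicate: compounds as 5 mg/mL DMSO stocks (gentamicin 10 mg/mL stock as positive control), serially diluted 1:2 in LB. Wells inoculated with 10⁶ CFU/mL, 24 h at 37 °C, solvent-only negative control. OD630 read before and after incubation. MIC taken as the lowest-concentration clear well, i.e. no visible growth.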

Another assay has as its system Pseudomonas aeruginosa. Briefly: Antibacterial activity against Pseudomonas aeruginosa CIP A22 assessed as bacterial growth inhibition incubated for 24 hrs by optical density based microplate reader analysis. An outline of the steps:
as §1

Another assay has as its system Escherichia coli. Briefly: Antibacterial activity against […] Escherichia coli CIP 54.8 assessed as bacterial growth inhibition incubated for 24 hrs by optical density based microplate reader analysis. An outline of the steps:
as §2

For another assay, the system named is Huh-7. Briefly: Cytotoxicity against human Huh-7 cells assessed as cell growth inhibition measured after 24 hrs by MTS assay. Put shortly:
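Huh-7 cells (DMEM with glutaMAX-I, 10% FBS, 37 °C, 5% CO₂), 6×10^4 per well, allowed 16 h before 24 h exposure to increasing compound concentrations (DMSO stocks 100 mM). Viability by MTS, formazan absorbance at 490 nm; CC50 derived. Mean ± SEM of 3 experiments.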

≈ marks a conversion by molar mass, not a printed value.

GENTAMICIN: the MIC (in general, the least concentration at which growth counts as inhibited) was 3.91 µg/mL in the assay on Staphylococcus aureus [1]; more than 250 µg/mL in assay [2]; 250 µg/mL with Staphylococcus aureus [3]; 1.95 µg/mL in the assay with Pseudomonas aeruginosa; 3.91 µg/mL in the assay with Escherichia coli.

Regarding `C=C(C=O)[C@H]1CC=C2[C@H](OC(=O)/C(C)=C/CCCCCCC)CC[C@H](C(=O)O)[C@@]2(C)C1`, the MIC in the assay on Staphylococcus aureus [1] was 0.39 µg/mL (≈ 0.906 µM); in assay [2] it was 1.56 µg/mL (≈ 3.62 µM); in the assay with Staphylococcus aureus [3], 1.56 µg/mL (≈ 3.62 µM); in the assay with Pseudomonas aeruginosa, more than 50 µg/mL; with Escherichia coli, more than 50 µg/mL. In addition, in the assay with Huh-7, the 50% cytotoxic concentration (CC50) (usually the concentration giving 50% cytotoxicity) came to 48.1 µM.

Consider `C=C(C=O)[C@H]1CC=C2[C@H](OC(=O)/C(C)=C/C=C/CCCCC)CC[C@H](C(=O)O)[C@@]2(C)C1`, for which the MIC in the assay on Staphylococcus aureus [1] is 1.56 µg/mL (≈ 3.64 µM); in assay [2] it was 3.1 µg/mL (≈ 7.23 µM); in the assay on Staphylococcus aureus [3], 3.1 µg/mL (≈ 7.23 µM); with Pseudomonas aeruginosa it was more than 50 µg/mL; in the assay on Escherichia coli, more than 50 µg/mL. Besides, the CC50 in the assay on Huh-7 was 184 µM.
